An excerpt weighted towards active compounds, which were near 0.58% of everything screened.
OXTR potentiator: potentiates the human oxytocin receptor response; activation, % at 3 µM; CHO-OTR cells, Fluo-8 calcium fluorescence, potentiator mode; 0% = oxytocin EC15, 100% = EC100; P30559; 0.061% of 320,000 active;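 active means activation above that plate's cutoff, the mean activation of tested compounds plus 3 SD, cut at about 6.6% in these data, passing the limit was not always enough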
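Material: CHO-OTR cells, human receptor; compound dosing: single dose, 3.0 µM nominal final compound concentration; schedule: 6 min compound pre-incubation at room temperature, 100 s kinetic read; measured by: kinetic Fluo-8 calcium fluorescence; read-out basis: % activation vs EC15 and EC100 oxytocin; controls: EC15 oxytocin alone as 0%, 75 nM oxytocin as 100%; replicates: singlicate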
OXTR agonist: activates the human oxytocin receptor | activation, % at 3 µM | AID 2435 | 0.32% of 320,000 active | CHO-OTR cells, Fluo-8 calcium fluorescence; normalized: DMSO 0%, oxytocin 100%;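 active means activation above the mean of all tested compounds plus 3 SD, cutoff set per screening run, cut at about 20% in these data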;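 further: peak over basal fluorescence ratio from a 100 s FLIPR kinetic read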
TRPML3 ag: agonists of human TRPML3 channel; Q8TDD5; HEK293 TRPML3-YFP, Fluo-8 calcium fluorescence; 100% = the carbachol control signal; activation, % at 3 µM; 0.29% of 220,000 active;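 active means activation above its plate's cutoff, the mean activation of the plate's test wells plus 3 SD, cut at about 12% in these data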
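system = HEK293 cells stably carrying human TRPML3-YFP | doses = one concentration, 3 µM nominal, 0.3% DMSO | timing = dye loading 1 h 37 °C then 30 min ambient, 125 s read | detection = Fluo-8 calcium dye fluorescence, ex 470-495, em 515-575 nm | benchmarks = high control carbachol 87 µM, low control DMSO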
zfTRPN1 agonist: activates the zebrafish TRPN1 channel. HEK293 zebrafish TRPN1-YFP, Fluo-8 calcium fluorescence; 100% = response to 87 µM carbachol. activation, % at 3 µM. 0.18% of 220,000 active. AID 1424;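 active means activation above its plate's cutoff, the mean activation of test wells on that plate plus 3 SD, cut at about 19% in these data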
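Assay system: Zebrafish TRPN1-YFP in HEK293 cells | Incubation: Dye loading 1 h at 37 °C, then 30 min room temperature | Measured by: Kinetic Fluo-8 fluorescence, ex 470-495, em 515-575 nm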
V1aR counter: counter-screen for oxytocin receptor agonists: human V1a receptor agonists; CHO-V1R cells, Fluo-8 calcium fluorescence, agonist mode; 0% DMSO, 100% 3 nM vasopressin; activation, % at 3 µM; 0.25% of 320,000 active; AID 2797;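 active means activation above the mean activation of all tested compounds plus 3 SD, per screening run, cut at about 20% in these data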;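 further: signal is peak over basal fluorescence ratio across a 100 second FLIPR read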
Target sequence (P37288 whole entry, looked up): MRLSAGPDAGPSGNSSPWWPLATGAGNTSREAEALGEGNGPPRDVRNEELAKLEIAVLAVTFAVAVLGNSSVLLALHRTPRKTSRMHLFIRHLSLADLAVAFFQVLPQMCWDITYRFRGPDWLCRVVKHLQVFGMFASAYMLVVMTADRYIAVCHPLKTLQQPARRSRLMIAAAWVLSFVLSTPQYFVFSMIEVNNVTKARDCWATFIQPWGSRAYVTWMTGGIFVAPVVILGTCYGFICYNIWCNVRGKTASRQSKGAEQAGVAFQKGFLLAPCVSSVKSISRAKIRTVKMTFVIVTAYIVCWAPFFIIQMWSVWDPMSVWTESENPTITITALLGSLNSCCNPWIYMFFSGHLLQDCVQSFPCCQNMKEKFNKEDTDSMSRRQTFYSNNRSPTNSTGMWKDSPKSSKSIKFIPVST
TRPN1 counter: counter-screen for TRPML3 agonists: agonists of zebrafish TRPN1 channel. 10% of 310 active. AID 1525. HEK293 zebrafish TRPN1-YFP, Fluo-8 calcium fluorescence; scaled: carbachol wells 100%, DMSO wells 0%. activation, % at 3 µM. shares compounds with TRPML3 ag;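 active means mean activation over replicates above a set limit taken from the earlier TRPN1 channel primary screen, cut at about 19% in these data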
TRPML3 confirm: confirmation of human TRPML3 channel agonists; 80% of 310 active; shares compounds with TRPML3 ag; HEK293 TRPML3-YFP, Fluo-8 calcium fluorescence; 100% set by carbachol, 0% by DMSO; activation, % at 3 µM;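 active means activation above a set limit derived from the earlier primary screen, cut at about 12% in these data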
Each line names hits and unclear results; the compound was inactive in the other large screens (follow-up assays come after a bar, where shown).

Cc1nn(C(C)(C)C)c(OC(=O)C2CCCC2)c1S(=O)(=O)c1ccccc1	TRPML3 ag 16 (no result: OXTR potentiator, OXTR agonist, V1aR counter) | TRPN1 counter inactive | TRPML3 confirm 23
O=S(=O)(Oc1ccccc1N1CCCCC1)c1ccccc1	TRPML3 ag 13 | TRPN1 counter inactive | TRPML3 confirm 14
O=C1CCC(=O)N1c1ccccc1OS(=O)(=O)c1ccccc1	none (no result: TRPML3 ag, zfTRPN1 agonist)
COc1ccc(S(=O)(=O)N2CCCCC2)cc1C(C)C	TRPML3 ag 74 | TRPN1 counter inactive | TRPML3 confirm 138
Cc1ccc(NC(=O)c2cc(N3C(=O)CCC3=O)ccc2N2CCCCC2)cc1	none
Cc1ccc(NC(=O)c2cnc(N3CCN(c4ccccn4)CC3)c3ccccc23)c(Br)c1	TRPML3 ag 25 | TRPN1 counter inactive | TRPML3 confirm 48
CCN1CCCC1CNC(=O)C(=O)Nc1ccccc1 (stereo unspecified)	none
CSc1ccccc1NS(=O)(=O)c1cccc2nonc12	none (no result: TRPML3 ag, zfTRPN1 agonist)
Cc1ccccc1OCC(=O)Nc1ccccc1N1CCOCC1	TRPML3 ag 47 | TRPN1 counter inactive | TRPML3 confirm 57
O=S(=O)(NC1CCCCC1N1CCOCC1)c1ccc(Cl)cc1 (stereo unspecified)	TRPML3 ag 129 | TRPN1 counter inactive | TRPML3 confirm 151
Cc1cc(C)n(-c2ccc(C(=O)Nc3ccc(C)c(S(=O)(=O)N4CCOCC4)c3)cc2)n1	none
COc1ccc(S(=O)(=O)N2CCCCCC2)cc1N(C)S(=O)(=O)c1ccccc1	TRPML3 ag 70 | TRPN1 counter inactive | TRPML3 confirm 74
[O-]/C(=C(\C(=S)NCc1ccccc1)[n+]1ccccc1)c1ccc(Cl)s1	none
CC(=O)Nc1cccc(N/C(N)=N/c2nc(C)cc(C)n2)c1	none
Cc1cc(CN2CCC(n3nccc3NC(=O)c3ccccc3Cl)CC2)cc(C)c1O	none (no result: TRPML3 ag, zfTRPN1 agonist)
Cc1cc(C(C)(C)C)oc1C(=O)N(CC(=O)NC1CCCC1)c1c(C)cccc1C	TRPML3 ag 44 | TRPN1 counter inactive | TRPML3 confirm 72
Cc1ccc(N(C)S(=O)(=O)c2ccc(C)cc2)cc1	TRPML3 ag 49 | TRPN1 counter inactive | TRPML3 confirm 25
O=c1cc(C(F)(F)F)[nH]c2ccc(OC(F)(F)F)cc12	TRPML3 ag 12 | TRPN1 counter 26 | TRPML3 confirm inactive
Cc1cc(C(=O)Nc2c(C)nn(Cc3c(Cl)cccc3Cl)c2C)no1	none
O=C(Nc1ccc(N2CCN(c3ccc(C(F)(F)F)cn3)CC2)nc1)c1cccs1	none
Cc1cc(C)cc(N2C(=O)CSC2c2cccs2)c1 (stereo unspecified)	TRPML3 ag 16 | TRPN1 counter inactive | TRPML3 confirm 16
N#C/C(=N/Nc1ccccc1[N+](=O)[O-])C(N)=S	TRPML3 ag 12 | TRPN1 counter 20 | TRPML3 confirm inactive
CC(NC(=S)Nc1cccc(C(F)(F)F)c1)C(C)(C)C (stereo unspecified)	TRPML3 ag 12 | TRPN1 counter inactive | TRPML3 confirm inactive
O=C(CN1C(=O)COc2ccc(S(=O)(=O)N3CCCCC3)cc21)NCc1ccccc1Cl	none (no result: TRPML3 ag, zfTRPN1 agonist)
COc1ccccc1-n1cnnc1SC(C)C(=O)NCC1CCCO1 (stereo unspecified)	none (no result: TRPML3 ag, zfTRPN1 agonist)
CCOc1cc(/C=C2\SC(=S)N(C(C(=O)O)c3ccccc3)C2=O)ccc1O (stereo unspecified)	OXTR agonist 38, TRPML3 ag 13, V1aR counter 32 | TRPN1 counter 33 | TRPML3 confirm 15
Cc1ccc(CNC(=O)CS(=O)(=O)Cc2nc(-c3ccc(C)cc3)oc2C)cc1	none (no result: TRPML3 ag, zfTRPN1 agonist)
O=C(NCc1ccc(Cl)cc1)N1CCN(S(=O)(=O)c2ccccc2)CC1	none (no result: TRPML3 ag, zfTRPN1 agonist)
CCOc1ccccc1N1CCN(S(=O)(=O)c2ccc(F)c(F)c2)CC1	none
O=C(C1CCCN1S(=O)(=O)c1ccc(Cl)cc1)N1CCN(c2ccccc2)CC1 (stereo unspecified)	none (no result: TRPML3 ag, zfTRPN1 agonist)
CC(=O)NC1C(=O)N=C(SC(C)C(=O)Nc2cccc(Cl)c2)NC1=O (stereo unspecified)	none
